# Measurements of several laboratories.
# Lines come from different studies, so protocols differ.
# Organism: Pichia kudriavzevii
# Effect on: microbial growth
Compound,assay,test system,setting,MIC
CCCCCCCCN1CCNCC1,broth dilution,ATCC6258,48 h,> 31.3 µg/mL
C[C@@H]1[C@H](O)[C@@H](C)/C=C/C=C/C=C/C=C/C=C/C=C/C=C/[C@H](O[C@@H]2O[C@H](C)[C@@H](O)[C@H](N)[C@@H]2O)C[C@@H]2O[C@](O)(C[C@@H](O)C[C@@H](O)[C@H](O)CC[C@@H](O)C[C@@H](O)CC(=O)O[C@H]1C)C[C@H](O)[C@H]2C(=O)O,,ATCC6258,,1.25 µg/mL
C[C@@H]1[C@H](O)[C@@H](C)/C=C/C=C/C=C/C=C/C=C/C=C/C=C/[C@H](O[C@@H]2O[C@H](C)[C@@H](O)[C@H](N)[C@@H]2O)C[C@@H]2O[C@](O)(C[C@@H](O)C[C@@H](O)[C@H](O)CC[C@@H](O)C[C@@H](O)CC(=O)O[C@H]1C)C[C@H](O)[C@H]2C(=O)O,,,,0.5 µM
CCCCCOc1c(OC)cc(NC(C)CCCNC(=O)C(N)Cc2ccccc2)c2nc(C(C)(C)C)ccc12 (stereo not drawn),,ATCC6258,,10 µg/mL
C=C(C)[C@@H]1CC[C@]2(C)CC[C@]3(C)[C@H](CC[C@@H]4[C@@]5(C)CC[C@H](O)C(C)(C)[C@@H]5CC[C@]43C)[C@@H]12,broth dilution,ATCC6258,48 h,250 µg/mL
CCCCCCCCCN1CCNCC1,broth dilution,ATCC6258,48 h,31.3 µg/mL
OC(Cn1cncn1)(Cn1cncn1)c1ccc(F)cc1F,broth dilution,ATCC6258,48 h,50 µg/mL
CCCCCCCOc1c(OC)cc(NC(C)CCCN)c2nc(C(C)(C)C)cc(C)c12 (stereo not drawn),,ATCC6258,,5 µg/mL
CCCCCCCCCCCCCCN1CCNCC1,broth dilution,ATCC6258,48 h,0.975 µg/mL
OC(Cn1cncn1)(Cn1cncn1)c1ccc(F)cc1F,broth dilution,ATCC6258,,32 µg/mL
CCCCCCCCCCN1CCNCC1,broth dilution,ATCC6258,48 h,7.8 µg/mL
CCCCCOc1c(OC)cc(NC(C)CCCNC(=O)C(N)CC(C)C)c2nc(C(C)(C)C)ccc12 (stereo not drawn),,ATCC6258,,10 µg/mL
